APJ agonist – APJ receptor agonism. P35414. CHO-K1 APJ PathHunter beta-arrestin, luminescence; 0% DMSO wells, 100% apelin. activation, % at 20 µM. hit rate 0.11% among 330,000;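 active = activation more than six SD over the plate average, tested at 20 µM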;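 also: 0% = DMSO alone and 100% = apelin-13 at 10 nM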
Target sequence (P35414 whole entry, looked up): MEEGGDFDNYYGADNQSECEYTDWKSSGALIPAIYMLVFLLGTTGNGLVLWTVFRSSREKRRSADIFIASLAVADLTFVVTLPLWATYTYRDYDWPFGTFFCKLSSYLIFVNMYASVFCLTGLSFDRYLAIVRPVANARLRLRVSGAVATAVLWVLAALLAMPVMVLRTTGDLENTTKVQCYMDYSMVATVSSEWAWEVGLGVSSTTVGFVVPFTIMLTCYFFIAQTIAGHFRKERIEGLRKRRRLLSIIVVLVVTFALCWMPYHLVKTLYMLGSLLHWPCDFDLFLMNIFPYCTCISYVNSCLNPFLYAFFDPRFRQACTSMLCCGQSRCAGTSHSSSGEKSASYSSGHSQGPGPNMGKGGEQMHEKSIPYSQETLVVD
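Material: CHO-K1 APJ beta-arrestin complementation cell line; Input: cell density 1000 per well; Incubation: compound stimulation 90 min at 25 °C, detection 60 min; Signal: luminescence from split beta-galactosidase complementation, Galacton Star/Emerald II substrate; Controls: DMSO-only wells as negative, 10 nM Apelin-13 as positive control.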
CCR6 antag – blocks CCL20-driven beta-arrestin recruitment at human CCR6 | inhibition, % at 20 µM | hit rate 0.49% among 340,000 | CHO-K1 CCR6 PathHunter beta-arrestin, luminescence, CCL20-stimulated | AID 493098 | P51684;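 active = compounds whose inhibition of the agonist-driven luminescence signal at 20 µM reaches about 50%, limit read from the data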;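 also: cells stimulated with CCL20 at 14 nM final; plate controls were DMSO with CCL20 for no effect and DMSO without agonist for full effect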
CXCR6 block – CXCR6 (human) receptor inhibition; O00574; CHO-K1 PathHunter CXCR6 beta-arrestin, luminescence; inhibition, % at 20 µM; hit rate 0.36% among 360,000; in the data active = inhibition above about 34%, passing the limit was not always enough;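 also: antagonist mode with CXCL16 agonist at 10 nM final; 0% = 10 nM CXCL16 with DMSO and 100% = unstimulated wells without agonist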
APJ antag – blocks the human apelin receptor APJ | P35414 | CHO-K1 APJ beta-arrestin complementation, luminescence | inhibition, % at 20 µM | hit rate 0.32% among 330,000 | AID 2521;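 active = inhibition above about 40% at 20 µM, limit read from the data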;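 also: cells challenged with 10 nM apelin-13 agonist together with compound; plate controls were apelin-13 plus DMSO wells for no effect and DMSO wells lacking apelin-13 for full effect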
PKA-R2B activ – PKA-R2B complex activation; P22694+P31323; PKA-R2B holoenzyme dissociation, Cy5-IP20 fluorescence polarization; R2B truncated from residue 108, S112A mutant; 0% DMSO only, 100% 113 µM cGMP; activation, % at 11.4 µM; hit rate 0.079% among 340,000;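 active = activation above a cutoff set at the mean over all compounds plus 3 SD, cut at about 18% in these data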;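 also: higher means more holoenzyme dissociation and a rise in polarization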
PKA-R1A activ – PKA-R1A complex activation; P00514+P68181; PKA-R1A dissociation, Cy5-IP20 fluorescence polarization; scaled: DMSO 0%, 113 µM cGMP 100%; activation, % at 11.4 µM; hit rate 0.083% among 340,000; AID 504707;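 active = percent activation above the mean of all tested compounds plus 3 SD, cut at about 19% in these data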;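 also: higher means more PKAc released from R1A so a rise in polarization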
The depositor's hits bear a star; . = no result given. Only some compounds are listed: those with a hit (about 0.88% of all), similar ones and a draw of the others.

SMILES	APJ agonist	CCR6 antag	CXCR6 block	APJ antag	PKA-R2B activ	PKA-R1A activ
COc1ccc(C(=O)/C=C/C(=O)N(CC(=O)NC2CCCCC2)Cc2ccc(F)cc2)c(O)c1	.	98*	60*	.	3	-3
O=[N+]([O-])c1ccc(N/N=C/c2ccc(O)c(O)c2O)c(S(=O)(=O)N2CCOCC2)c1	-5	51*	7	15	-2	1
O=[N+]([O-])c1cc([N+](=O)[O-])c2cc3ccccc3nc2c1	-2	45	41*	16	-5	-7
CN1CCN(C(c2ccc(Cl)cc2)c2cc(Cl)c3cccnc3c2O)CC1 (stereo not given)	-5	63*	11	1	-5	-5
CCN(CC(=O)NCc1cccs1)C(=O)COc1ccc(C(C)=O)cc1	-3	7	-9	0	-11	0
COc1ccc(C(=O)/C=C/C(=O)N(CC(=O)NCCC(C)C)Cc2cccs2)c(O)c1	.	85*	21	.	7	-9
Cn1c(SCC(=O)N2CCOCC2)nnc1-c1ccco1	-2	-5	-2	11	-4	9
CCOC(=O)[C@]12CCC=C1N(Cc1ccc3c(c1)OCO3)C(=O)[C@H](CC(=O)NCC1CCCCC1)C2	.	.	4	.	.	.
Cc1cccc(NC2=C/C(=N/S(=O)(=O)c3cccs3)c3ccccc3C2=O)c1	.	53*	27	.	1	-2
COc1ccc2sc(-c3ccccc3OC)c(-c3ccc(OCCN(C)C)cc3)c2c1	.	52*	-3	.	-4	-6
O=C1/C(=C\c2ccc(Cl)c(Cl)c2)CN(C(=O)CCN2CCOCC2)C/C1=C/c1ccc(Cl)c(Cl)c1	.	56*	32	.	-2	-1
O=C(CSC1=NCCS1)NC(c1ccccc1)c1ccccc1	-4	14	3	10	3	19*
Cc1ccc(-c2nc(CS(=O)CC(=O)NCCN3CCCCCC3)c(C)o2)cc1 (stereo not given)	-3	-2	5	10	-4	-4
COC(=O)[C@]12CCCCC=C1N(Cc1cccc3ccccc13)C(=O)[C@H](CC(=O)N1CCCC1)C2	.	.	1	.	.	.
O=[N+]([O-])c1ccc(Sc2cccc[n+]2[O-])c2nonc12	.	115*	110*	.	10	4
COc1ccccc1N(C(C)=O)C1=C(Cl)C(=O)c2ccccc2C1=O	.	.	96*	.	0	0
S=C(NCc1ccccn1)NN=Cc1ccccn1	.	61*	34	.	8	5
O=C(NCC(c1ccco1)N1CCc2ccccc2C1)c1ccccc1 (stereo not given)	4	14	3	23	2	4
O=C(NC(=S)Nc1cccnc1)c1cccc(Br)c1	-3	58*	20	11	5	-13
CC1(C)CC(=O)C(C=Nc2ccc(O)c(N=CC3=C(O)CC(C)(C)CC3=O)c2)=C(O)C1	0	-14	22	-11	0	1
O=C(Nc1nc2ccccc2s1)c1cc(-c2ccccc2)nn1-c1ccccc1	4	14	-5	-9	2	-13
COc1cc(/C=C/c2cc(OC(C)=O)c3ccccc3n2)c(OC(C)=O)c([N+](=O)[O-])c1	-7	63*	31	39	-11	-11
O=C1C=CC(=O)N1c1ccccc1N1C(=O)C=CC1=O	.	108*	72*	.	-2	2
COc1ccc(N2C(=O)CC(Sc3ncn[nH]3)C2=O)c(OC)c1 (stereo not given)	4	79*	-4	9	-15	-5
O=[N+]([O-])c1ccc(Nc2ccccc2)c2nonc12	-8	51*	32	52*	2	7
SMILES	APJ agonist	CCR6 antag	CXCR6 block	APJ antag	PKA-R2B activ	PKA-R1A activ
Cc1ccc(N2CCN(C(=O)C3CCC(=O)N(Cc4ccc(Cl)cc4)C3)CC2)c(C)c1 (stereo not given)	3	5	-1	1	-10	-7
O=C(CN1C(=O)/C(=C\c2ccccc2Br)Oc2ccccc21)NCCCN1CCOCC1	-4	68*	1	17	6	-5
S=C(Nc1ccccc1)N1CCOCC1	-2	-7	9	5	-4	5
O=[N+]([O-])c1ccc(/C=N/n2c(C3CCCCC3)n[nH]c2=S)cc1	-2	56*	20	16	-2	2
CCC(C)c1ccc(O)c(NC(=O)c2cccnc2)c1 (stereo not given)	-7	2	-4	-9	-2	1
Cc1cc(O)ccc1NC(=O)CCN1C(=O)c2ccc([N+](=O)[O-])cc2C1=O	4	-1	-8	-38	-16	-14
O=C1NC(=S)SC1=C1CCCCCC1	-4	51*	5	17	4	-5
Cc1cc(Br)ccc1-n1[nH]c(C)c(C=Nc2cccc3nsnc23)c1=O	-4	52*	33	-22	-3	4
O=C(NC(c1ccccc1)c1ccc2ccccc2n1)C1CCN(Cc2ccc(Cl)c(Cl)c2)CC1 (stereo not given)	.	.	10	.	.	.
Cc1ccc(C(=O)CNc2ccc(C)cc2C)cc1	-9	79*	31	11	-19	-11
CC1CC(C)CN(S(=O)(=O)N2CCCC(C(=O)NCc3ccccc3Cl)C2)C1 (stereo not given)	4	56*	7	4	5	-5
COc1ccc(S(=O)(=O)N2CCCCCC2)cc1N(C)S(=O)(=O)c1ccc(C)cc1	0	15	3	0	-6	5
O=C1C2C3CCCC3=C3CCCC3C2C(=O)N1c1ccc(Cl)cc1 (stereo not given)	2	23	-10	-6	-4	-1
Cc1ccc(OCCN2C(=O)C(=O)c3cc(C)ccc32)cc1	-5	52*	21	18	-2	-6
CC(=O)Nc1ccc(S(=O)(=O)N/N=C/c2ccc(C)s2)cc1	-2	7	0	5	-2	-8
O=C(Nc1cccc([N+](=O)[O-])c1)Nc1cccc([N+](=O)[O-])c1	-4	36	23	16	5	-19
CCN1/C(=c2/s/c(=C3/C(=O)N(c4ccccc4)N=C3C)n(CC)c2=O)C=Cc2ccccc21	-2	52*	10	11	4	-10
CNC(=O)c1c(NC(=O)c2nc3ccccc3s2)sc2c1CCC2	-6	.	40*	39	-5	-2
Cc1cccc(OCC(=O)NCC(=O)N/N=C/c2cc(Br)cc(Br)c2O)c1	-3	10	45*	22	1	-13
O=C(CSCc1ccc(Cl)cc1)Nc1ccc(-c2nnc(-c3ccccc3)o2)cc1	1	-14	-17	45*	1	-2
Cc1cc(C)cc(CC(=O)N2CCC2(C)C(=O)NS(=O)(=O)c2cc(C)ccc2F)c1 (stereo not given)	.	.	-2	.	.	.
CC(=O)N1CCOc2ccc(S(=O)(=O)N(C)c3cccc(C)c3)cc21	2	13	8	-22	5	0
S=c1[nH]nc(C2CCCCC2)n1/N=C/c1ccncc1	-1	8	3	-4	0	-3
CSc1ccc(C2=C/C(=C3/SC(=S)NC3=O)c3ccccc3O2)cc1	.	76*	45*	.	-8	-7

From PubChem BioAssay
